Data: ChEMBL document CHEMBL1123167, “Synthesis and evaluation of phenyl- and benzoylpiperazines as potential serotonergic agents” (J Med Chem, 1986)
Calls of active or inactive are those of the source. The calls are words filed in the database; no cut-off is given here.

Tests used:
[1] = Displacement of […] from 5-hydroxytryptamine 1 receptor of rat cortex
[2] = target: Serotonin 2 (5-HT2) receptor (Rattus norvegicus, UniProt P30994+P08909+P14842); experiment: Displacement of [3H]ketanserin from 5-hydroxytryptamine 2 receptor of rat cortex
Method in brief: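 Rat tissue homogenate (4 mg wet weight per assay) in 50 mM Tris, 5 mM MgCl2, 0.5 mM EDTA, pH 7.4 at 37 °C, competed against 0.4 nM [3H]ketanserin. Bound ligand was collected on glass fiber filters and counted by liquid scintillation. Assays were run in triplicate. IC50 came from a 23-point curve by nonlinear least-squares fitting, and Ki = IC50/(1 + [D]/KD).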

Rattus norvegicus [3] = experiment: Stimulus generalization in DOM-trained rats at dosage 0.1 mg/kg. Number of animals responding/number of animals are 3/3; assay type: functional
Rattus norvegicus [4] = experiment: Stimulus generalization in DOM-trained rats at dosage 0.5 mg/kg. Number of animals responding/number of animals are 2/3; assay type: functional
Rattus norvegicus [5] = experiment: Stimulus generalization in TFMPP-trained rats at dosage 1.0 mg/kg. Number of animals responding/number of animals are 5/5; assay type: functional
Rattus norvegicus [6] = experiment: Stimulus generalization in TFMPP-trained rats at dosage 1.2 mg/kg. Number of animals responding/number of animals are 5/5; assay type: functional
Rattus norvegicus [7] = experiment: Stimulus generalization in TFMPP-trained rats at dosage 0.1 mg/kg. Number of animals responding/number of animals are 4/5; assay type: functional
Rattus norvegicus [8] = experiment: Stimulus generalization in TFMPP-trained rats at dosage 0.4 mg/kg. Number of animals responding/number of animals are 3/4; assay type: functional
Rattus norvegicus [9] = experiment: Stimulus generalization in TFMPP-trained rats at dosage 0.05 mg/kg. Number of animals responding/number of animals are 4/4; assay type: functional
Rattus norvegicus [10] = experiment: Stimulus generalization in DOM-trained rats at dosage 1.0 mg/kg. Number of animals responding/number of animals are 0/3; D=Disruption of behavior; assay type: functional, organism-based; parameters: dose 1 mg/kg
Rattus norvegicus [11] = experiment: Stimulus generalization in TFMPP-trained rats at dosage 10 mg/kg. Number of animals responding/number of animals are 5/5; assay type: functional
Rattus norvegicus [12] = experiment: Stimulus generalization in TFMPP-trained rats at dosage 2.0 mg/kg. Number of animals responding/number of animals are 4/4; assay type: functional
Rattus norvegicus [13] = experiment: Stimulus generalization in TFMPP-trained rats at dosage 5.0 mg/kg. Number of animals responding/number of animals are 4/4; assay type: functional
Rattus norvegicus [14] = experiment: Stimulus generalization in TFMPP-trained rats at dosage 0.3 mg/kg. Number of animals responding/number of animals are 3/3; assay type: functional
Rattus norvegicus [15] = experiment: Compound was evaluated for Effective Dose DOM-trained rats at dosage 12.0 mg/kg. Number of animals responding/number of animals are 5/5; assay type: functional
Rattus norvegicus [16] = experiment: Stimulus generalization in DOM-trained rats at dosage 12.0 mg/kg. Number of animals responding/number of animals are 5/5; assay type: functional
Rattus norvegicus [17] = experiment: Stimulus generalization in DOM-trained rats at dosage 4.0 mg/kg. Number of animals responding/number of animals are 5/5; assay type: functional
Rattus norvegicus [18] = experiment: Stimulus generalization in DOM-trained rats at dosage 6.0 mg/kg. Number of animals responding/number of animals are 4/4; assay type: functional
Rattus norvegicus [19] = experiment: Stimulus generalization in TFMPP-trained rats at dosage 1.5 mg/kg. Number of animals responding/number of animals are 3/3; assay type: functional
Rattus norvegicus [20] = experiment: Stimulus generalization in TFMPP-trained rats at dosage 12.0 mg/kg. Number of animals responding/number of animals are 2/3; assay type: functional
Rattus norvegicus [21] = experiment: Stimulus generalization in TFMPP-trained rats at dosage 12.5 mg/kg. Number of animals responding/number of animals are 0/3; Disruption of Behavior; assay type: functional, organism-based; parameters: dose 12.5 mg/kg
Rattus norvegicus [22] = experiment: Stimulus generalization in TFMPP-trained rats at dosage 5.0 mg/kg. Number of animals responding/number of animals are 3/3; assay type: functional
Rattus norvegicus [23] = experiment: Stimulus generalization in TFMPP-trained rats at dosage 8.0 mg/kg. Number of animals responding/number of animals are 3/3; assay type: functional
Rattus norvegicus [24] = experiment: Stimulus generalization in DOM-trained rats at dosage 8.0 mg/kg. Number of animals responding/number of animals are 5/5; assay type: functional
Rattus norvegicus [25] = experiment: Compound was evaluated for ED50 in DOM-trained rats at dosage 9.0 mg/kg. Number of animals responding/number of animals are 3/3; assay type: functional
Rattus norvegicus [26] = experiment: Stimulus generalization in DOM-trained rats at dosage 1.0 mg/kg. Number of animals responding/number of animals are 3/3; assay type: functional
Rattus norvegicus [27] = experiment: Stimulus generalization in DOM-trained rats at dosage 3.0 mg/kg. Number of animals responding/number of animals are 3/3; assay type: functional
Rattus norvegicus [28] = experiment: Stimulus generalization in DOM-trained rats at dosage 5.0 mg/kg. Number of animals responding/number of animals are 3/3; assay type: functional
Rattus norvegicus [29] = experiment: Stimulus generalization in DOM-trained rats at dosage 8.0 mg/kg. Number of animals responding/number of animals are 3/3; assay type: functional
Rattus norvegicus [30] = experiment: Stimulus generalization in DOM-trained rats at dosage 9.0 mg/kg. Number of animals responding/number of animals are 3/3; assay type: functional
Rattus norvegicus [31] = experiment: Stimulus generalization in DOM-trained rats at dosage 12 mg/kg. Number of animals responding/number of animals are 4/4; assay type: functional
Rattus norvegicus [32] = experiment: Stimulus generalization in DOM-trained rats at dosage 13.5 mg/kg. Number of animals responding/number of animals are 3/4; assay type: functional
Rattus norvegicus [33] = experiment: Stimulus generalization in DOM-trained rats at dosage 14.0 mg/kg. Number of animals responding/number of animals are 1/5; D=Disruption of behavior; assay type: functional, organism-based; parameters: dose 14 mg/kg
Rattus norvegicus [34] = experiment: Stimulus generalization in DOM-trained rats at dosage 15 mg/kg. Number of animals responding/number of animals are 1/4; D=Disruption of behavior; assay type: functional, organism-based; parameters: dose 15 mg/kg
Rattus norvegicus [35] = experiment: Stimulus generalization in DOM-trained rats at dosage 18 mg/kg. Number of animals responding/number of animals are 0/4; D=Disruption of behavior; assay type: functional, organism-based; parameters: dose 18 mg/kg
Rattus norvegicus [36] = experiment: Stimulus generalization in TFMPP-trained rats at dosage 1.2 mg/kg. Number of animals responding/number of animals are 4/4; assay type: functional
Rattus norvegicus [37] = experiment: Stimulus generalization in TFMPP-trained rats at dosage 10 mg/kg. Number of animals responding/number of animals are 3/3; assay type: functional
Rattus norvegicus [38] = experiment: Stimulus generalization in TFMPP-trained rats at dosage 15 mg/kg. Number of animals responding/number of animals are 3/3; assay type: functional
Rattus norvegicus [39] = experiment: Stimulus generalization in TFMPP-trained rats at dosage 3.0 mg/kg. Number of animals responding/number of animals are 4/4; assay type: functional
Rattus norvegicus [40] = experiment: Stimulus generalization in TFMPP-trained rats at dosage 6.0 mg/kg. Number of animals responding/number of animals are 4/4; assay type: functional
Rattus norvegicus [41] = experiment: Stimulus generalization in DOM-trained rats at dosage 6.0 mg/kg. Number of animals responding/number of animals are 5/5; assay type: functional
Rattus norvegicus [42] = experiment: Compound was evaluated for ED50 in TFMPP-trained rats at dosage 0.50 mg/kg. Number of animals responding/number of animals are 4/4; assay type: functional
Rattus norvegicus [43] = experiment: Stimulus generalization in TFMPP-trained rats at dosage 0.50 mg/kg. Number of animals responding/number of animals are 5/5; assay type: functional; settings: dose 0.5 mg/kg
Rattus norvegicus [44] = experiment: Stimulus generalization in TFMPP-trained rats at dosage 0.20 mg/kg. Number of animals responding/number of animals are 4/4; assay type: functional; settings: dose 0.2 mg/kg
Rattus norvegicus [45] = experiment: Stimulus generalization in TFMPP-trained rats at dosage 0.30 mg/kg. Number of animals responding/number of animals are 4/4; assay type: functional; settings: dose 0.3 mg/kg
Rattus norvegicus [46] = experiment: Stimulus generalization in TFMPP-trained rats at dosage 0.35 mg/kg. Number of animals responding/number of animals are 4/4; assay type: functional
Rattus norvegicus [47] = experiment: Stimulus generalization in TFMPP-trained rats at dosage 0.15 mg/kg. Number of animals responding/number of animals are 3/3; assay type: functional
Rattus norvegicus [48] = experiment: Stimulus generalization in TFMPP-trained rats at dosage 0.1 mg/kg. Number of animals responding/number of animals are 4/4; assay type: functional

Cc1cccc(C(=O)N2CCNCC2)c1
Ki [1]: 20.7 µM
Ki [2]: 49 µM

COc1ccccc1N1CCNCC1
Ki [1]: 0.035 µM
Ki [2]: 3.5 µM
Response (Rattus norvegicus [3]): 12%
Response (Rattus norvegicus [4]): 20%
Response (Rattus norvegicus [5]): 81%
Response (Rattus norvegicus [6]): 94%
Response (Rattus norvegicus [7]): 33%
Response (Rattus norvegicus [8]): 63%
Response (Rattus norvegicus [9]): 23%
Response (Rattus norvegicus [10]): inactive

Oc1ccccc1N1CCNCC1
Ki [1]: 0.15 µM
Ki [2]: 17.2 µM
Response (Rattus norvegicus [11]): 24%
Response (Rattus norvegicus [12]): 12%
Response (Rattus norvegicus [13]): 22%
Response (Rattus norvegicus [14]): 17%

COc1cc(N2CCNCC2)c(OC)cc1C
Ki [1]: 0.68 µM
Ki [2]: 4.71 µM
ED50 (Rattus norvegicus [15]): 6.23 mg/kg
Response (Rattus norvegicus [16]): 83%
Response (Rattus norvegicus [17]): 21%
Response (Rattus norvegicus [18]): 53%
Response (Rattus norvegicus [19]): 11%
Response (Rattus norvegicus [20]): 30%
Response (Rattus norvegicus [21]): Disrupted behaviour
Response (Rattus norvegicus [22]): 11%
Response (Rattus norvegicus [23]): 7%
Response (Rattus norvegicus [24]): 68%

COc1cc(N2CCNCC2)c(OC)cc1Br
Ki [1]: 0.82 µM
Ki [2]: 2.43 µM
ED50 (Rattus norvegicus [25]): 4.08 mg/kg
Response (Rattus norvegicus [26]): 19%
Response (Rattus norvegicus [27]): 31%
Response (Rattus norvegicus [28]): 46%
Response (Rattus norvegicus [29]): 72%
Response (Rattus norvegicus [30]): 81%

O=C(c1cccc(Cl)c1)N1CCNCC1
Ki [1]: 17.1 µM
Ki [2]: 55.6 µM

COc1ccc(N)c(C(=O)CCN)c1
Ki [1]: 0.345 µM
Ki [2]: 8.48 µM

COc1ccc(OC)c(C(=O)N2CCNCC2)c1
Ki [1]: > 100 µM
Ki [2]: > 100 µM

COc1ccc(OC)c(N2CCNCC2)c1
Ki [1]: 1.03 µM
Ki [2]: 8.43 µM
Response (Rattus norvegicus [31]): 28%
Response (Rattus norvegicus [32]): 22%
Response (Rattus norvegicus [33]): inactive
Response (Rattus norvegicus [34]): inactive
Response (Rattus norvegicus [35]): inactive
Response (Rattus norvegicus [36]): 14%
Response (Rattus norvegicus [37]): 19%
Response (Rattus norvegicus [38]): 14%
Response (Rattus norvegicus [39]): 6%
Response (Rattus norvegicus [40]): 14%
Response (Rattus norvegicus [41]): 10%

FC(F)(F)c1cccc(N2CCNCC2)c1
Ki [1]: 0.02 µM
Ki [2]: 0.16 µM
ED50 (Rattus norvegicus [42]): 0.17 mg/kg
Response (Rattus norvegicus [43]): 93%
Response (Rattus norvegicus [44]): 51%
Response (Rattus norvegicus [45]): 70%
Response (Rattus norvegicus [46]): 90%
Response (Rattus norvegicus [9]): 25%
Response (Rattus norvegicus [47]): 42%
Response (Rattus norvegicus [48]): 8%
